# Compound activity from PubChem BioAssay.
# Sampled rows, rich in hits. Any-hit rate of the full collection: about 1.3%.
# HKDC1 inh: inhibitors of human hexokinase HKDC1; AID 493160; actives 0.16% (n = 340,000); Q2TB90; inhibition, % at 20 µM; recombinant HKDC1, G6PDH/diaphorase resazurin coupled fluorescence;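 active means inhibition above about 35% when tested at 20 µM, limit read from the data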;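 further: plate controls were DMSO wells with enzyme for no effect and DMSO wells lacking enzyme for full effect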
# Target sequence (Q2TB90 whole entry, looked up): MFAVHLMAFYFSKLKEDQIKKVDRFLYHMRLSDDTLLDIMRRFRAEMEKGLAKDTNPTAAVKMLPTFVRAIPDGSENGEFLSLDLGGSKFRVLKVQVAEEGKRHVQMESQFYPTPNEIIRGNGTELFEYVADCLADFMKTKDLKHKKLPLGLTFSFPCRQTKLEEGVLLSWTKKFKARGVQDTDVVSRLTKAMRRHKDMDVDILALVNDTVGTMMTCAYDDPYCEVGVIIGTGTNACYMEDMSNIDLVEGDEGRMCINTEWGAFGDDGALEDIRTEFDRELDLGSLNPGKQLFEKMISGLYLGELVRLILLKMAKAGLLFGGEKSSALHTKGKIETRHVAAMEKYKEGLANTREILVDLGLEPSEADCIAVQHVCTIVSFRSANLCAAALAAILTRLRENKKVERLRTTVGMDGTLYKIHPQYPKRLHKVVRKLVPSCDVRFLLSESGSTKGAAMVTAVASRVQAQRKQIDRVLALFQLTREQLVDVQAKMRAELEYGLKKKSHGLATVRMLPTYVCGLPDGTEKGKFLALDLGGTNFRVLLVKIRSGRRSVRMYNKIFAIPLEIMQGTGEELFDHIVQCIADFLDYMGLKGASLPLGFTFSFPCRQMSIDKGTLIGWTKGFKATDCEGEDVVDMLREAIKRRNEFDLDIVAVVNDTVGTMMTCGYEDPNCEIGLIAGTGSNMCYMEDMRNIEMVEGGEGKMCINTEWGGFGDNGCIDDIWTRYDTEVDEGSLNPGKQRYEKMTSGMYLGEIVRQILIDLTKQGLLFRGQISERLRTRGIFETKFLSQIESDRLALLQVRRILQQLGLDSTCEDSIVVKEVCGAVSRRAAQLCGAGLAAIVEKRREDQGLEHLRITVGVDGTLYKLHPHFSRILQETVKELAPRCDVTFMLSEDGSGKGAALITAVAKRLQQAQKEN
#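 Incubation: 90 min at room temperature in dark / Material: recombinant HKDC1 (HK5) hexokinase enzyme, produced in-house / Quantity: enzyme 5 µg/mL final / Compound: one dose of 20 µM, 1% DMSO / Reagent: glucose and ATP substrates / Buffer or medium: Tris pH 8.0 buffer with MgCl2, Tween-20, BSA, BME / Technique: resorufin fluorescence at 613 nm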
# Diaph act CS: activates diaphorase or chemically reduces, flagging diaphorase assay artifacts; Diaphorase/resazurin coupled assay, resorufin fluorescence, 16 min; hits give high values; 1 = vehicle wells, 0 = NADH-free wells; activation factor at 20 µM; actives 0.005% (n = 190,000);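 active means diaphorase activity raised at least twofold by the compound at 20 µM; inactive means activation factor below 2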
#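 Test system: Clostridium kluyveri diaphorase, purified enzyme. Buffer or medium: 50 mM HEPES pH 7.4 buffer plus MgCl2 and Tween 20. Also added: 0.114 mM NADH and 0.1 mM resazurin, final amounts. Dosing: compound 20 µM once, DMSO 1%. Schedule: 16 min enzyme reaction, ambient temperature. Detection: fluorescence of resorufin, 544 nm excitation, 590 nm emission.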
# Diaphorase inh: inhibits diaphorase or chemically oxidizes, flagging diaphorase assay artifacts | inhibition, % at 20 µM | AID 1217 | actives 0.69% (n = 190,000) | diaphorase resazurin-to-resorufin fluorescence, NADH, 16 min; bacterial (C. kluyveri) enzyme, not human;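 active means primary screen inhibition at 20 µM above a set limit, cut at about 50% in these data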;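 further: plate controls were DMSO with full reaction for no effect and wells lacking NADH for full effect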
#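 Test system: diaphorase enzyme from Clostridium kluyveri; amount: diaphorase at 0.14 U/mL in enzyme working solution; detection: fluorescence of resorufin formed from resazurin, Ex 544/Em 590 nm; times: reaction incubation of 16 min at room temperature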
# PfG6PD inh: PfG6PD (Plasmodium falciparum) enzyme inhibition; inhibition, % at 20 µM; PfGluPho enzyme, NADPH resazurin-diaphorase fluorescence; AID 504690; actives 0.78% (n = 350,000);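 active means inhibition reaching at least a set limit at 20 µM in the primary screen, cut at about 59% in these data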;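 further: 0% = DMSO wells with substrate and 100% = DMSO wells lacking glucose-6-phosphate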
# G6PDH CS: inhibits Leuconostoc G6PDH, flagging false hits in G6PDH-based assays. Purified L. mesenteroides G6PDH, diaphorase/resazurin coupled fluorescence, 45 min. inhibition, % at 5 µM. actives 0.12% (n = 200,000). AID 1020; in the data active means inhibition above about 50%
# HKDC1 act conf2: HKDC1 (human) activation, single-dose confirmed; AID 504708; recombinant HKDC1, G6PDH/diaphorase resazurin fluorescence; hits give low values; actives 14% (n = 740); shares compounds with HKDC1 inh; inhibition, % at 20 µM;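 active means inhibition at or below a set negative limit, negative inhibition meaning the enzyme was activated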
# Active calls of the source: *; / = not tested or not shown.
SMILES,HKDC1 inh,Diaph act CS,Diaphorase inh,PfG6PD inh,G6PDH CS,others
Cc1cccc(-n2nc(C)c3c(C(=O)O)cc(-c4cccs4)nc32)c1,-3,0.5,52*,-20,5,
COc1cc2c(cc1OC)C(=O)C(c1ccc3c(c1)OCO3)CC2 (centres undefined),/,/,/,-4,/,
COc1ccc(C(=O)/C=C/Sc2nc3ccccc3o2)cc1,38*,/,/,27,/,HKDC1 act conf2=4
S=C(Nc1cccc(Cl)c1)Nc1cccc2cnccc12,18,0.6,45,95*,27,
COc1ccc(N=C2NN=C(c3ccc4c(c3)OCCO4)CS2)cc1,-84,0.9,12,33,5,HKDC1 act conf2=-33*
Cc1cc(C)cc(C(=O)N2CC(=O)Nc3ccccc32)c1,5,1,-4,11,1,
O=C(Cc1ccccc1)Nc1ccc2c(c1)OC1(CCCC1)O2,1,/,/,11,/,
Cc1ccc(C)c(-n2c3nc(=O)[nH]c(=O)c-3cc3cc([N+](=O)[O-])ccc32)c1,47*,0.3,67*,48,33,HKDC1 act conf2=39
O=C(/C=C/c1ccco1)Nc1nc(-c2ccccc2)cs1,-3,0.8,24,12,6,
O=C(O)c1ccc2c(c1)C(=O)N(c1cccc(-c3nc4ccccc4s3)c1)C2=O,34,0.5,46,-25,4,HKDC1 act conf2=-11
COc1cc(CNC23CC4CC(CC(C4)C2)C3)ccc1OCc1ccccc1,-2,0.9,5,-3,7,
O=C(O)c1ccc(N2C(=O)/C(=C/c3ccc(-c4ccc([N+](=O)[O-])cc4)o3)C=C2c2ccccc2)cc1,43*,0.4,57*,25,2,HKDC1 act conf2=1
Cc1ccc(C(=O)OCC(=O)N(C)C2CCS(=O)(=O)C2)cc1[N+](=O)[O-] (centres undefined),-10,1.1,-9,6,4,
Cc1ccc(S(=O)(=O)N(Cc2cccc(C(F)(F)F)c2)C(=O)N2CCN(C)CC2)cc1,-5,/,/,-5,/,
O=C(O)C1Nc2c(O)cc(Cl)c([N+](=O)[O-])c2C2C=CCC12 (centres undefined),32,0.3,71*,2,12,HKDC1 act conf2=31
CCOc1ccc(Cl)cc1/C=N/O,14,0.8,21,2,-4,
O=C1C(Cl)=C(N2CCN(c3ccccc3[N+](=O)[O-])CC2)C(=O)c2ccccc21,40*,0.6,40,17,42,HKDC1 act conf2=-9
COc1cccc(CNC(=O)Cc2ccc(NC(=O)C3=C(C)OCCS3)cc2)c1,-1,/,/,13,/,
Cn1c(=O)n(-c2cccc(Cl)c2)c(=O)c2c3c(sc21)COC(C)(C)C3,2,0.8,15,-5,7,
COc1ccc(Oc2cc(C)nc(Cl)n2)nn1,-78,1.2,-15,-4,-8,HKDC1 act conf2=-15
CCCCNC(=O)c1sc(=S)n2c1[nH]c(=O)c1ccccc12,38*,0.3,67*,23,4,HKDC1 act conf2=56
Oc1ccc(/C=N/Nc2ncc(Br)cn2)c(O)c1,39*,0.7,35,5,45,HKDC1 act conf2=45
O=C(O)c1ccc2c(=O)n(-c3ccccc3)c(=S)[nH]c2c1,84*,/,/,29,/,HKDC1 act conf2=-2
O=C(COC(=O)Cc1ccccc1F)NCc1ccc(Cl)cc1,3,/,/,-3,/,
COc1ccc(-n2cccc2/C=C2\C(=N)N3N=C(c4ccco4)SC3=NC2=O)cc1,35*,0.3,74*,-13,-2,HKDC1 act conf2=-9
SMILES,HKDC1 inh,Diaph act CS,Diaphorase inh,PfG6PD inh,G6PDH CS,others
O=C1C(Cl)=C(NCc2cccnc2)C(=O)c2ccccc21,-45,/,/,-98,/,HKDC1 act conf2=-45*
Cc1cc(C(=O)CCl)c(C)n1CCc1ccc(Cl)cc1,39*,0.9,14,17,-1,HKDC1 act conf2=10
COc1ccc(CCNC(=O)CN(Cc2ccc(Cl)cc2)S(C)(=O)=O)cc1OC,4,/,/,-11,/,
Oc1ccc(O)c(Cc2nc3ccccc3s2)c1,45*,1,-4,17,-2,HKDC1 act conf2=37
CCCc1nc2c(c(=O)c3ccccc3n2C)c(=O)n1-c1ccc(F)cc1,51*,0.2,78*,48,1,HKDC1 act conf2=58
CCCCC(=O)NC(c1ccc(N(CC)CC)cc1)c1ccc2cccnc2c1O (centres undefined),-46,/,/,-12,/,HKDC1 act conf2=-59*
Cc1ccc(C(=O)CCC(=O)Nc2ccccc2F)cc1,-7,/,/,3,/,
NC(=S)N=Nc1c(O)cc(O)c2[nH]c(=O)ccc12,35*,/,/,93*,/,HKDC1 act conf2=27
COc1ccc(N2CCN(C(=O)CSc3nnc4c(C)cc5c(C)cc(C)cc5n34)CC2)cc1,43*,0.6,44,38,-47,HKDC1 act conf2=19
Cc1ccc(Nc2n[nH]c(=S)s2)cc1,/,/,/,44,/,
CC(=NNC(=S)N1CC2CCC(CC2)C1)c1cnccn1,-47,/,/,33,/,HKDC1 act conf2=-31
Cc1ccc(C)c(S(=O)(=O)Nc2ccc(O)c(C(=O)O)c2)c1,-5,0.9,8,-18,4,
O=[N+]([O-])c1ccc2c(c1)N([O-])C1(CCCCC1)[N+]2=O,23,/,/,60*,/,
C=CCNC1=C(Cl)C(=O)c2ccccc2C1=O,7,1,4,-142,42,
CCOC(=O)c1sc2nc(C(C)C)c3c(c2c1N)CC(C)(C)OC3,0,0.5,55*,6,5,
CC(=NNC(=S)Nc1cccc(C)c1)c1ccccn1,-38,/,/,44,/,HKDC1 act conf2=-60*
Cc1cc(-c2n[nH]c(=S)n2/N=C/C(Cl)=C/c2ccccc2)n[nH]1,21,0.5,51*,14,13,
Cc1cccc2c(N=NC(=O)c3ccc(NS(=O)(=O)c4cccs4)cc3)c(O)[nH]c12,36*,/,/,59,/,HKDC1 act conf2=63
CC(=O)n1cc(N(C(=O)CCl)c2ccc([N+](=O)[O-])cc2)c2ccccc21,48*,/,/,0,/,HKDC1 act conf2=41
CCC(C)(C)NC(=O)C1CCC(CNS(=O)(=O)c2cccc3nsnc23)CC1 (centres undefined),51*,/,/,-1,/,HKDC1 act conf2=-12
CN1CCN(S(=O)(=O)c2cccc(C(=O)Oc3cccc(Br)c3)c2)CC1,-7,/,/,4,/,
COc1ccc(-c2cc(C(=O)NNC(=S)NC(=O)c3c(-c4ccccc4)noc3C)[nH]n2)cc1,-46,0.7,34,-55,-9,HKDC1 act conf2=-50*
COC(=O)Cn1c2ccc(F)cc2c2nc(C)sc21,-92,0.9,13,13,4,HKDC1 act conf2=-90*
C=CCN(CC=C)Cc1cc(=O)n2c(-c3ccccc3)csc2n1,3,/,/,4,/,
COc1ccc(OC)c2[nH]c(=O)c(CCNC(=O)c3cc4ccccc4o3)cc12,38*,0.4,58*,23,-37,HKDC1 act conf2=60
COc1cc(C)c(C(=O)Oc2cc(C)c(C(=O)O)c(O)c2C)c(O)c1C,1,/,/,6,/,
